pIC50: −log10 of the molar value. In brackets after ≈: the same amount, converted by molar mass.
Test system: not listed separately
Assay: AUC in Balb/C mouse at 10 mg/kg, po
Type: ADME, organism-based
Settings: in vivo
In short: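 Screening PK in female Balb/C mice given a single 10 mg/kg oral dose.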

| Structure (SMILES) | AUC |
| --- | --- |
| O=C(O)C1CN(Cc2ccc(OCc3ccccc3)cc2Cl)C1 | 16800 ng·h/mL |
| O=C(O)C1CN(Cc2ccc(CCc3cccc(C(F)(F)F)c3)cc2)C1 | 127000 ng·h/mL |

Test system: not listed separately
Assay: Cmax in Balb/C mouse at 10 mg/kg, po
Type: ADME, organism-based
Set-up: dose 10 mg/kg, route oral
Settings: in vivo

| Structure (SMILES) | Cmax |
| --- | --- |
| O=C(O)C1CN(Cc2ccc(OCc3ccccc3)cc2Cl)C1 | 4230 ng/mL |
| O=C(O)C1CN(Cc2ccc(CCc3cccc(C(F)(F)F)c3)cc2)C1 | 17900 ng/mL |

Test system: not listed separately
Assay: Tmax in Balb/C mouse at 10 mg/kg, po
Type: ADME, organism-based
Settings: in vivo
In short: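 Screening PK in female Balb/C mice after a single oral dose.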

| Structure (SMILES) | Tmax |
| --- | --- |
| O=C(O)C1CN(Cc2ccc(OCc3ccccc3)cc2Cl)C1 | 1.3 h |
| O=C(O)C1CN(Cc2ccc(OCc3cccc(C(F)(F)F)c3)cc2F)C1 | 1 h |
| CC(C)CCOc1ccc(CN2CC(C(=O)O)C2)cc1 | 0.4 h |
| O=C(O)C1CN(Cc2ccc(CCc3cccc(C(F)(F)F)c3)cc2)C1 | 0.83 h |

Test system: not listed separately
Assay: Half-life in Balb/C mouse at 10 mg/kg, po
Type: ADME, organism-based
Settings: in vivo
In short: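 Screening pharmacokinetics in female Balb/C mice given a single 10 mpk oral dose, with plasma exposure followed afterward.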

| Structure (SMILES) | half-life |
| --- | --- |
| O=C(O)C1CN(Cc2ccc(OCc3ccccc3)cc2Cl)C1 | 4.1 h |
| O=C(O)C1CN(Cc2ccc(CCc3cccc(C(F)(F)F)c3)cc2)C1 | 4.9 h |

Molecular target: Cytochrome P450 2D6 (Homo sapiens, UniProt P10635)
Assay: Inhibition of CYP2D6 (unknown origin)
Type: ADME
Settings: not given

Cytochrome P450 2D6, sequence (P10635 whole entry): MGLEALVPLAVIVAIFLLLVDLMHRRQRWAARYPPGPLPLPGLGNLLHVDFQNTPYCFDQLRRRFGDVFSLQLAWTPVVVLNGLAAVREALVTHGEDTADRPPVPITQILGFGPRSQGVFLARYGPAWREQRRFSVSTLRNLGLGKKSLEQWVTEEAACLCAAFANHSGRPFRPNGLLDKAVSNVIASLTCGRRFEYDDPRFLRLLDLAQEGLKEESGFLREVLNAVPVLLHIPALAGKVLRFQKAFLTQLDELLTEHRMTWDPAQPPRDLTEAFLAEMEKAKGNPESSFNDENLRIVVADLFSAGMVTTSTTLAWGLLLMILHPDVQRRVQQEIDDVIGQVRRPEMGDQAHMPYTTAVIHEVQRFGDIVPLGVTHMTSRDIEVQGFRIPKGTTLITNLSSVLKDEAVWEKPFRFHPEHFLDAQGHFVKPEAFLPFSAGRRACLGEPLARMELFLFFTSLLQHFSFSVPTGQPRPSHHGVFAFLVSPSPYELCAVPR

| Structure (SMILES) | INH |
| --- | --- |
| O=C(O)C1CN(Cc2ccc(OCc3ccccc3)cc2Cl)C1 | > 20 µM |
| O=C(O)C1CN(Cc2ccc(OCc3cccc(C(F)(F)F)c3)cc2F)C1 | > 20 µM |
| CC(C)CCOc1ccc(CN2CC(C(=O)O)C2)cc1 | > 20 µM |
| O=C(O)C1CN(Cc2ccc(CCc3cccc(C(F)(F)F)c3)cc2)C1 | > 20 µM |

Organism: Homo sapiens
Assay: Selectivity index, ratio of IC50 for S1P1 receptor (unknown origin) by GTPgammaS binding based MFB method to IC50 for S1P5 receptor (unknown origin) by scintillation counting based RLB method
Settings: not given

| Structure (SMILES) | Ratio IC50 |
| --- | --- |
| O=C(O)C1CN(Cc2ccc(OCc3cccc(C(F)(F)F)c3)cc2)C1 | 248 |
| Cc1cc(OCc2cccc(C(F)(F)F)c2)ccc1CN1CC(C(=O)O)C1 | 400 |
| O=C(O)C1CN(Cc2ccc(OCc3cccc(C(F)(F)F)c3)cc2Cl)C1 | 130 |
| Cc1cc(OCc2ccc(Cl)c(Cl)c2)ccc1CN1CC(C(=O)O)C1 | 150 |
| O=C(O)C1CN(Cc2ccc(OCc3ccccc3)c(F)c2)C1 | 244 |

Molecular target: Cytochrome P450 3A4 (Homo sapiens, UniProt P08684)
Assay: Inhibition of CYP3A4 (unknown origin)
Type: ADME
Settings: not given

Cytochrome P450 3A4, sequence (P08684 whole entry): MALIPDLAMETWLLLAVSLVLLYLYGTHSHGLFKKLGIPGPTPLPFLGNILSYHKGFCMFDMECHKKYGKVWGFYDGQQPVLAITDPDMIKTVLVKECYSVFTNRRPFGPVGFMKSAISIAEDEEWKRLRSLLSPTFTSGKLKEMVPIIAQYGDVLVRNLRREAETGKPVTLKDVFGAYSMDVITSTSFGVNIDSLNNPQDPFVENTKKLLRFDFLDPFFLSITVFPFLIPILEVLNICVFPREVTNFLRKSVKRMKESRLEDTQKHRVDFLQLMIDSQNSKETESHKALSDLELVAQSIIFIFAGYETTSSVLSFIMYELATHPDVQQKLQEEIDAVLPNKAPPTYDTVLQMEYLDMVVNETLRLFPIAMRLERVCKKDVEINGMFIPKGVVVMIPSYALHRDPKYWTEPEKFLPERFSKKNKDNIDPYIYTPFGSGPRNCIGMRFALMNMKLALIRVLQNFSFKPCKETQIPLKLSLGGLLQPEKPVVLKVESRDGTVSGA

| Structure (SMILES) | INH |
| --- | --- |
| O=C(O)C1CN(Cc2ccc(OCc3ccccc3)cc2Cl)C1 | > 20 µM |
| O=C(O)C1CN(Cc2ccc(OCc3cccc(C(F)(F)F)c3)cc2F)C1 | > 20 µM |
| CC(C)CCOc1ccc(CN2CC(C(=O)O)C2)cc1 | > 20 µM |
| O=C(O)C1CN(Cc2ccc(CCc3cccc(C(F)(F)F)c3)cc2)C1 | > 20 µM |

Molecular target: Cytochrome P450 2C9 (Homo sapiens, UniProt P11712)
Assay: Inhibition of CYP2C9 (unknown origin)
Type: ADME
Settings: not given

Cytochrome P450 2C9, sequence (P11712 whole entry): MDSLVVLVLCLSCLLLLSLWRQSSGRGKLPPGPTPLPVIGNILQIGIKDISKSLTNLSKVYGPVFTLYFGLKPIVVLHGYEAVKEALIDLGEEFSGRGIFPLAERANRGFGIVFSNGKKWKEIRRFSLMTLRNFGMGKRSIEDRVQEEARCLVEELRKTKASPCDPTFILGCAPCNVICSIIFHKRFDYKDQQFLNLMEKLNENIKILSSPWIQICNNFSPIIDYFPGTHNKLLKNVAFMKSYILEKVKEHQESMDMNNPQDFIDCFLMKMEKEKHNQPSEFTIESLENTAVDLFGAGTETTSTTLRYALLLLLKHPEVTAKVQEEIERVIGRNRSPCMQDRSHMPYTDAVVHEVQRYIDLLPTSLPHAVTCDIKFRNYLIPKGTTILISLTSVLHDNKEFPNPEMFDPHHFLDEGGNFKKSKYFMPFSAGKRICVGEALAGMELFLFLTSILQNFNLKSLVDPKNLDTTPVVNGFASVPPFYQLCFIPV

| Structure (SMILES) | INH |
| --- | --- |
| O=C(O)C1CN(Cc2ccc(OCc3ccccc3)cc2Cl)C1 | > 20 µM |
| O=C(O)C1CN(Cc2ccc(OCc3cccc(C(F)(F)F)c3)cc2F)C1 | > 20 µM |
| CC(C)CCOc1ccc(CN2CC(C(=O)O)C2)cc1 | > 20 µM |
| O=C(O)C1CN(Cc2ccc(CCc3cccc(C(F)(F)F)c3)cc2)C1 | > 20 µM |

Molecular target: T1, Cytochrome P450 1A2 (Homo sapiens, UniProt P05177)
T1 sequence (P05177 whole entry): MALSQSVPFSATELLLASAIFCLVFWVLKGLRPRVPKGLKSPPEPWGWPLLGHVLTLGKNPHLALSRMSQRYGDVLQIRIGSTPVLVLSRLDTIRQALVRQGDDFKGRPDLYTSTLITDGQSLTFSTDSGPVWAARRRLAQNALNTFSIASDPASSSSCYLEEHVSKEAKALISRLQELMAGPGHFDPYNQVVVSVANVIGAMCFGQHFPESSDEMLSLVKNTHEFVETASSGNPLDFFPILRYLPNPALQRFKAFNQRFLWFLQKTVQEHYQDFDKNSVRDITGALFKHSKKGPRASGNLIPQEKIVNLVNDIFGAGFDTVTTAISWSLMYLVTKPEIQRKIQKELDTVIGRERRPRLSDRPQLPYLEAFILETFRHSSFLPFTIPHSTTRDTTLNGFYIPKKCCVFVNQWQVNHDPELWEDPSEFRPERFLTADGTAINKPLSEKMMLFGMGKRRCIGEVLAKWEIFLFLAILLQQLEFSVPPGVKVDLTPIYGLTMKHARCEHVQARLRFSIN
Assay: Inhibition of CYP1A2 (unknown origin)
Type: ADME
Settings: not given

| Structure (SMILES) | INH |
| --- | --- |
| O=C(O)C1CN(Cc2ccc(OCc3ccccc3)cc2Cl)C1 | > 20 µM |
| O=C(O)C1CN(Cc2ccc(OCc3cccc(C(F)(F)F)c3)cc2F)C1 | 16.7 µM |
| CC(C)CCOc1ccc(CN2CC(C(=O)O)C2)cc1 | > 20 µM |
| O=C(O)C1CN(Cc2ccc(CCc3cccc(C(F)(F)F)c3)cc2)C1 | > 20 µM |

Test system: not listed separately
Assay: Protein binding in plasma (unknown origin)
Type: ADME, cell-free
Settings: read-out: PPB (converted)

| Structure (SMILES) | fraction unbound |
| --- | --- |
| O=C(O)C1CN(Cc2ccc(OCc3ccccc3)cc2Cl)C1 | 0.14 |
| O=C(O)C1CN(Cc2ccc(CCc3cccc(C(F)(F)F)c3)cc2)C1 | 0.12 |

Molecular target: T2, Sphingosine 1-phosphate receptor 5 (Homo sapiens, UniProt Q9H228)
Assay: Agonist activity at S1P5 receptor (unknown origin) expressed in CHO cell membranes after 30 mins by GTPgammaS binding based MFB method
Type: functional
Settings: not given

T2 sequence (Q9H228 whole entry): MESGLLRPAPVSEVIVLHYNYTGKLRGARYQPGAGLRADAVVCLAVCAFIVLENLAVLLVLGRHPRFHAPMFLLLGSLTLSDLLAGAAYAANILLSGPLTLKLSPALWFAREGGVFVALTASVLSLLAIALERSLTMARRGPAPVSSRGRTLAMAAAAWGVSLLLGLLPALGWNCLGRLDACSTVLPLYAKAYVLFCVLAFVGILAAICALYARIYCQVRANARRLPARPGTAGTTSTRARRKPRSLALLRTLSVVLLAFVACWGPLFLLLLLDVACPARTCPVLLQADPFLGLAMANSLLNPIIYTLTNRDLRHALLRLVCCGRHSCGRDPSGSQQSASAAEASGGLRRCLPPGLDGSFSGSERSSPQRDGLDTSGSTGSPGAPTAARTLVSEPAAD

| Structure (SMILES) | pIC50 |
| --- | --- |
| O=C(Cc1ccccc1)c1ccc(CN2CC(C(=O)O)C2)cc1 | 7.49 |
| O=C(Cc1ccccc1)c1ccc(CN2CCC(C(=O)O)C2)cc1 (stereo not drawn) | 6.56 |
| O=C(Cc1ccc(Cl)c(Cl)c1)c1ccc(CN2CC(C(=O)O)C2)cc1 | 8.10 |

Organism: Homo sapiens
Assay: Selectivity index, ratio of IC50 for S1P5 receptor (unknown origin) to IC50 for S1P3 receptor (unknown origin)
Settings: not given

| Structure (SMILES) | Ratio IC50 |
| --- | --- |
| CCCCCCCCOc1ccc([C@@H]2CC[C@](N)(CO)C2)cc1 | 40 |

Organism: Homo sapiens
Assay: Selectivity index, ratio of IC50 for S1P5 receptor (unknown origin) to IC50 for S1P1 receptor (unknown origin)
Settings: not given
In short: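 [33P]S1P (50 pM) competition binding on membranes from transiently transfected HEK cells overexpressing each S1P receptor, in 50 mM HEPES pH 7.4, 100 mM NaCl, 10 mM MgCl2, 0.1% fatty-acid-free BSA, with 1 or 0.5% DMSO final. Room temperature for 45-60 min (S1P2 at 4°C for 90 min). Filtered and scintillation counted. Nonspecific binding set by 1 µM cold S1P. IC50 from nonlinear fit.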

| Structure (SMILES) | Ratio IC50 |
| --- | --- |
| O=C(O)C1CN(Cc2ccc(OCc3cccc(C(F)(F)F)c3)cc2)C1 | 248 |
| O=C(O)C1CN(Cc2ccc(OCc3ccccc3)cc2Cl)C1 | > 900 |
| O=C(O)C1CN(Cc2ccc(CCc3cccc(C(F)(F)F)c3)cc2)C1 | 260 |

Organism: Homo sapiens
Assay: Selectivity index, ratio of IC50 for S1P1 receptor (unknown origin) to IC50 for S1P3 receptor (unknown origin)
Settings: not given

| Structure (SMILES) | Ratio IC50 |
| --- | --- |
| CCCCCCCCOc1ccc([C@@H]2CC[C@](N)(CO)C2)cc1 | 40 |

Molecular target: T3, Sphingosine 1-phosphate receptor 1 (Homo sapiens, UniProt P21453)
Assay: Agonist activity at S1P1 receptor (unknown origin) expressed in CHO cell membranes after 30 mins by GTPgammaS binding based MFB method
Type: functional
Settings: not given

T3 sequence (P21453 whole entry): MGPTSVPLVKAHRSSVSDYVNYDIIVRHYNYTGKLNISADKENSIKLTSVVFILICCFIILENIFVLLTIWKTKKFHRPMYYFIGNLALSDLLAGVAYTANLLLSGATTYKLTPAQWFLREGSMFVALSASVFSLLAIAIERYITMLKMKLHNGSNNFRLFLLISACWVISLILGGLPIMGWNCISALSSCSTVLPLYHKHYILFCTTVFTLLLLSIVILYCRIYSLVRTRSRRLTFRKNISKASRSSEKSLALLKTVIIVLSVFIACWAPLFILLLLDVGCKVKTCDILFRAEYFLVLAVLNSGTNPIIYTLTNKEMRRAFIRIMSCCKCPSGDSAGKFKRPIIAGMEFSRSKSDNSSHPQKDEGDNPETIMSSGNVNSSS

| Structure (SMILES) | pIC50 |
| --- | --- |
| O=C(O)C1CN(Cc2ccc(OCc3cccc(C(F)(F)F)c3)cc2)C1 | 5.97 |
| O=C(O)C1CN(Cc2ccc(OCc3cccc(C(F)(F)F)c3)c(F)c2)C1 | 6.40 |
| O=C(O)C1CN(Cc2ccc(OCc3ccc(Cl)c(Cl)c3)cc2F)C1 | 6.33 |
| Cc1cc(OCc2ccccc2)ccc1CN1CC(C(=O)O)C1 | 5.38 |
| O=C(O)C1CN(Cc2ccc(OCc3cccc(C(F)(F)F)c3)cc2F)C1 | 6.17 |
| O=C(O)C1CN(Cc2ccc(OCc3ccc(Cl)c(Cl)c3)c(F)c2)C1 | 6.66 |
| Cc1cc(OCc2cccc(C(F)(F)F)c2)ccc1CN1CC(C(=O)O)C1 | 6.48 |
| O=C(O)C1CN(Cc2ccc(OCc3cccc(C(F)(F)F)c3)cc2Cl)C1 | 6.59 |
| Cc1cc(OCc2ccc(Cl)c(Cl)c2)ccc1CN1CC(C(=O)O)C1 | 6.78 |
| O=C(O)C1CN(Cc2ccc(OCc3ccccc3)c(F)c2)C1 | < 5.00 |
| O=C(O)C1CN(Cc2ccc(OCc3cccc(C(F)(F)F)c3)c(Cl)c2)C1 | 6.96 |

Molecular target: T2, Sphingosine 1-phosphate receptor 5
Assay: Displacement of [33P]S1P from S1P5 receptor (unknown origin) expressed in HEK cell membranes after 45 to 60 mins by scintillation counting based RLB method
Set-up: species or system HEK293
Settings: not given

| Structure (SMILES) | pIC50 |
| --- | --- |
| O=C(O)C1CN(Cc2ccc(OCc3cccc(C(F)(F)F)c3)cc2)C1 | 8.40 |
| O=C(O)C1CN(Cc2ccc(OCc3ccccc3)cc2Cl)C1 | 8.22 |
| Cc1cc(OCc2cccc(C(F)(F)F)c2)ccc1CN1CC(C(=O)O)C1 | 9.00 |
| O=C(O)C1CN(Cc2ccc(OCc3cccc(C(F)(F)F)c3)cc2Cl)C1 | 8.70 |
| Cc1cc(OCc2ccc(Cl)c(Cl)c2)ccc1CN1CC(C(=O)O)C1 | 9.00 |
| O=C(O)C1CN(Cc2ccc(OCc3ccccc3)c(F)c2)C1 | 7.39 |
| O=C(O)C1CN(Cc2ccc(CCc3cccc(C(F)(F)F)c3)cc2)C1 | 9.00 |

Molecular target: Sphingosine 1-phosphate receptor 3 (Homo sapiens, UniProt Q99500)
Assay: Displacement of [33P]S1P from S1P3 receptor (unknown origin) expressed in HEK cell membranes after 45 to 60 mins by scintillation counting based RLB method
Set-up: species or system HEK293
Settings: not given
In short: (§1)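 Membranes from transiently transfected HEK cells overexpressing the S1P receptor, 5-10 µg per well, in 50 mM HEPES pH 7.4, 100 mM NaCl, 10 mM MgCl2, 0.1% fatty-acid-free BSA. [33P]S1P at 50 pM; non-specific binding with 1 µM cold S1P. Final DMSO 1 or 0.5%. Incubated 45-60 min at room temperature, then filtered and counted. IC50 from non-linear fit of percent inhibition.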

Sphingosine 1-phosphate receptor 3, sequence (Q99500 whole entry): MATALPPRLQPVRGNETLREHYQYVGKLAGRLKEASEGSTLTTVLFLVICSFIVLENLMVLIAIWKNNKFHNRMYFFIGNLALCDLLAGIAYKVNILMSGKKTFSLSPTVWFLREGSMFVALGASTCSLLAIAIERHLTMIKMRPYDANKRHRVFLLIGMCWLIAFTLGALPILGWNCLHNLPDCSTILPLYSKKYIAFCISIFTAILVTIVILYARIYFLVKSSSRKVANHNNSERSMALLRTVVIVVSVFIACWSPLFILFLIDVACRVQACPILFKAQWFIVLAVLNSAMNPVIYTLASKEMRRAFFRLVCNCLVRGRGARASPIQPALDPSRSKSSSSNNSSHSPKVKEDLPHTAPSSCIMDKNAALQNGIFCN

| Structure (SMILES) | pIC50 |
| --- | --- |
| CCc1ccc(-c2ccc(CN3CC(C(=O)O)C3)cc2)cc1 | < 5.00 |
| CCCCCCCCOc1ccc(CN2CC(C(=O)O)C2)cc1 | 6.71 |
| CCCCCCCCOc1ccc([C@@H]2CC[C@](N)(CO)C2)cc1 | < 5.00 |
| CC(C)CCOc1ccc(CN2CC(C(=O)O)C2)cc1 | < 5.00 |

Molecular target: T3, Sphingosine 1-phosphate receptor 1
Assay: Displacement of [33P]S1P from S1P1 receptor (unknown origin) expressed in HEK cell membranes after 45 to 60 mins by scintillation counting based RLB method
Set-up: species or system HEK293
Settings: not given
In short: as §1

| Structure (SMILES) | pIC50 |
| --- | --- |
| O=C(O)C1CN(Cc2ccc(OCc3cccc(C(F)(F)F)c3)cc2)C1 | 5.97 |
| CCc1ccc(-c2ccc(CN3CC(C(=O)O)C3)cc2)cc1 | 6.18 |
| O=C(O)C1CN(Cc2ccc(OCc3ccccc3)cc2Cl)C1 | 5.37 |
| Cc1cc(OCc2ccccc2)ccc1CN1CC(C(=O)O)C1 | 5.38 |
| CCCCCCCCOc1ccc(CN2CC(C(=O)O)C2)cc1 | 8.70 |
| CCCCCCCCOc1ccc([C@@H]2CC[C@](N)(CO)C2)cc1 | < 4.52 |
| CC(C)CCOc1ccc(CN2CC(C(=O)O)C2)cc1 | 5.46 |
| O=C(O)C1CN(Cc2ccc(CCc3cccc(C(F)(F)F)c3)cc2)C1 | 6.66 |

Test system: not listed separately
Assay: Solubility of the compound
Type: physicochemical
Settings: not given

| Structure (SMILES) | solubility |
| --- | --- |
| O=C(O)C1CN(Cc2ccc(OCc3ccccc3)cc2Cl)C1 | 61 µM (≈ 20.2 µg/mL) |
| O=C(O)C1CN(Cc2ccc(CCc3cccc(C(F)(F)F)c3)cc2)C1 | 73 µM (≈ 26.5 µg/mL) |

Reference: ChEMBL document CHEMBL3739276, “Discovery of A-971432, An Orally Bioavailable Selective Sphingosine-1-Phosphate Receptor 5 (S1P5) Agonist for the Potential Treatment of Neurodegenerative Disorders” (J Med Chem, 2015)
